APJ agonist: agonists of human apelin receptor APJ, primary screen, CHO-K1 cells, PathHunter beta-arrestin, luminescence | activation, % at 20 µM | 0% DMSO wells, 100% apelin | P35414 | actives 0.11% (n = 330,000);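 active = activation more than six SD over the plate average, tested at 20 µM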;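 also: 0% = DMSO alone and 100% = apelin-13 at 10 nM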
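assay system = CHO-K1 APJ beta-arrestin complementation cell line | input = cell density 1000 per well | dosing = compound 20 µM once, DMSO 1% | timing = compound 90 min 25 °C, reagent 1 h | measured by = luminescence from split beta-galactosidase complementation, Galacton Star/Emerald II substrate | read-out basis = APJ agonist activity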
EBI2 antag: EBI2 receptor antagonists, beta-arrestin recruitment, primary screen, cell-based, luminescence, 7a,25-OHC stimulation, uHTS. 7a,25-OHC stimulated. inhibition, % at 5 µM. actives 0.81% (n = 360,000); in the data active = inhibition above about 38%;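 also: enzyme fragment complementation signal reports receptor beta-arrestin coupling in cells; 0% = agonist plus DMSO wells and 100% = wells without agonist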
Target sequence (P32249 whole entry, looked up, the tested form may be a part): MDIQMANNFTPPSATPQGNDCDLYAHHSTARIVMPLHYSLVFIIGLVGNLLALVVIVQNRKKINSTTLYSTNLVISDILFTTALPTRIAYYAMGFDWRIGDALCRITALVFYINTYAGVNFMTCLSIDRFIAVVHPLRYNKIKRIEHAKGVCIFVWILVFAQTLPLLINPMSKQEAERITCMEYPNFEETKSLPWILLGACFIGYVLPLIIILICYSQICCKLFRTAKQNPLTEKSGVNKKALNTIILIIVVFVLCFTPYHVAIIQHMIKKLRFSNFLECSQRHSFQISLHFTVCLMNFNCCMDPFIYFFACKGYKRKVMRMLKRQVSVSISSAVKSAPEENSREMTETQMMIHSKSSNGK
CCR6 antag: CCR6 receptor antagonists, primary screen, cell-based, CHO-K1, luminescence, beta-arrestin, uHTS; C-C chemokine receptor type 6 (Homo sapiens), P51684; CHO-K1 CCR6 PathHunter beta-arrestin, CCL20-stimulated; inhibition, % at 20 µM; actives 0.49% (n = 340,000); AID 493098, 2011;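 active = compounds whose inhibition of the agonist-driven luminescence signal at 20 µM reaches about 50%, limit read from the data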;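 also: cells stimulated with CCL20 at 14 nM final; plate controls were DMSO with CCL20 for no effect and DMSO without agonist for full effect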
CXCR6 inh: CXCR6 receptor inhibitors, primary screen, cell-based, beta-arrestin, luminescence, CHO-K1 PathHunter, 1536-well. C-X-C chemokine receptor type 6 (Homo sapiens), O00574. inhibition, % at 20 µM. actives 0.36% (n = 360,000). AID 602244, 2012; in the data active = inhibition above about 34%, passing the limit was not always enough;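 also: antagonist mode with CXCL16 agonist at 10 nM final; 0% = 10 nM CXCL16 with DMSO and 100% = unstimulated wells without agonist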
APJ antag: antagonists of human apelin receptor APJ, primary screen, CHO-K1 cells, beta-arrestin complementation, luminescence; P35414; inhibition, % at 20 µM; actives 0.32% (n = 330,000);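 active = inhibition above about 40% at 20 µM, limit read from the data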;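 also: cells challenged with 10 nM apelin-13 agonist together with compound; plate controls were apelin-13 plus DMSO wells for no effect and DMSO wells lacking apelin-13 for full effect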
APJ ag confirm: agonists of human apelin receptor APJ, confirmation, cell-based, single concentration, CHO-K1, beta-arrestin, luminescence | shares compounds with APJ agonist | CHO-K1 APJ PathHunter beta-arrestin | activation, % at 20 µM | actives 10% (n = 310);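 active = activation above 40%, taking the highest of four retests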;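 also: plate controls were DMSO wells for no effect and apelin-13 at 10 nM for full effect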
Numbers without * were called inactive; . = no result given. Only some compounds are listed: those with a hit (about 1.5% of all), similar ones and a draw of the others.

SMILES	APJ agonist	EBI2 antag	CCR6 antag	CXCR6 inh	APJ antag	APJ ag confirm
NCCNC[C@@H]1COC2(CCCCCCCCCCC2)O1	-5.1	-4.5	15.1	3.2	1.0	.
C[C@@H]1[C@H](c2ccccc2)Oc2ccc(Cl)cc2S(=O)(=O)N1CC1CCCN1C(=O)OC(C)(C)C (stereo partly drawn)	.	26.5	5.9	0.8	.	.
CC1=CN2C(=N)/C(=C/c3ccc(Sc4ccc(C)cc4)o3)C(=O)N=C2S1	-1.1	0.0	62.6*	34.4	25.8	.
CCCCOP(=O)(OCCCC)C(Nc1ccc(C(=O)OCC)cc1)c1ccncc1 (stereo not drawn)	-0.2	4.0	12.8	-0.7	-7.3	.
Cc1oc(-c2ccccc2F)nc1CS(=O)CC(=O)NC1CCCC1 (stereo not drawn)	0.9	-15.8	11.8	-0.6	22.0	.
O=C(c1ccc(Br)o1)N1CCN(c2ccccn2)CC1	0.5	-0.7	10.9	3.4	-16.4	.
COc1ccc([N+](=O)[O-])cc1C(=O)Nc1ccc(Cc2ccncc2)cc1	15.9*	5.8	6.8	-2.5	8.1	11.6
CCCCC1=CC2=CC(=O)C(C)(OC(=O)CC)C(=O)C2=CN1C1CCCCC1 (stereo not drawn)	124.8*	2.1	2.1	-5.5	-24.5	53.7*
O=C1c2sc3nc4ccccc4n3c2C(=O)N1c1ccccc1Cl	-4.6	9.1	47.4	38.4*	-2.3	.
CCc1nnc(NC(=O)CSc2nc3cccnc3n2C2CCCCC2)s1	52.9*	7.1	10.2	10.3	-0.4	62.0*
CCOc1ccccc1-c1nc(-c2ccc(NC(=O)Cc3ccc(OC)cc3)cc2)no1	21.9*	0.5	-1.3	-0.2	-9.5	20.2
O=S(=O)(Cc1ccccc1)Cc1cnc(Cl)s1	-1.9	-5.8	5.4	-0.1	-17.4	.
Cc1ccc(CN(C)C(=O)C2CCC(=O)N(CCc3ccccc3)C2)o1 (stereo not drawn)	-0.9	21.2	-4.1	-2.6	16.4	.
N#Cc1nc(-c2ccc(OCc3ccc(Cl)cc3)cc2)oc1N1CCOCC1	25.2*	-15.6	7.3	2.9	0.6	3.7
CCn1cc(/C=C(\NC(=O)c2ccc(OC)c(OC)c2)C(=O)NCCCN2CCOCC2)c2ccccc21	-0.4	-6.1	3.9	3.8	13.2	.
O=C(NCCCCCCNC(=O)c1ccc(Br)s1)c1ccc(Br)s1	-4.2	22.7	1.4	7.4	-1.5	.
Cc1ccc(C2c3c(oc4ccccc4c3=O)C(=O)N2c2nnc(C(C)C)s2)o1 (stereo not drawn)	-2.5	1.4	0.5	7.7	14.1	.
Cc1ccccc1C(=O)O/N=C/c1c(N2CCOCC2)n(C)c2ccccc12	14.6*	0.5	-17.5	-14.4	-76.2	25.1
CN1CCN(c2c(/C=N/O)c3ccccc3n2C)CC1	-4.1	-6.4	5.0	-7.2	5.6	.
CCCCC1=CC2=CC(=O)C(C)(OC(=O)CC)C(=O)C2=CN1c1ccccc1 (stereo not drawn)	74.6*	1.3	3.8	-9.9	-39.2	14.1
CCOc1ccc(N2CC(=O)SC2=S)cc1	1.3	12.4	18.8	2.9	11.2	.
Cc1cc2ccccn2c1C(=O)c1nc(NCc2ccco2)ncc1Cl	39.9*	10.3	21.5	12.7	14.0	39.8
O=C1NC(=S)S/C1=C\C=C\c1ccc([N+](=O)[O-])o1	.	3.6	60.9*	33.1	.	.
N/C(=N\OC(=O)c1cccc(F)c1)c1cccc([N+](=O)[O-])c1	15.3*	-6.4	-17.6	-30.6	-62.2	22.2
O=S(=O)(c1ccc(-c2ccccn2)s1)N1CCC2(CC1)OCCO2	4.5	-6.0	12.7	1.5	-13.8	.
CN(C)CCCN(C(=O)c1cc2cc([N+](=O)[O-])ccc2s1)c1nc2cc3c(cc2s1)OCCO3	42.6*	-14.3	25.9	6.4	-3.6	20.9
COc1ccc(/C(N)=N/OC(=O)c2ccc([N+](=O)[O-])c(C)c2)cc1OC	11.1*	0.7	-13.3	-12.6	-14.1	9.5
